ChEMBL document CHEMBL1152304, “Alteration of the bis-tetrahydrofuran core stereochemistries in asimicin can affect the cytotoxicity” (J Med Chem, 2008)

Legend:
[1] = test system: MC-38; experiment: Cytotoxicity against mouse Colon 38 cells at 0.3 ug by disk diffusion assay; type: functional
Outline: (§1)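 15 µL of sample dried overnight on 6.5 mm filter disk. Disk placed near edge of 60 mm dish of cells plated in soft agar, incubated 7-10 days. Zone of inhibition measured from disk edge to start of normal-sized colony formation, disk diameter taken as 200 units. Overly toxic samples diluted 1:4 or 1:10 and retested.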

[2] = test system: HCT-116; experiment: Cytotoxicity against human HCT116 cells at 30 ug by disk diffusion assay; type: functional; outline: as §1
[3] = Inhibition of bovine heart mitochondrial complex1 activity; parameters: species or system Bos taurus
Outline: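 Bovine heart submitochondrial particles, 15 µg/mL, in 0.25 M sucrose, 1 mM MgCl2, 50 mM phosphate pH 7.5. Inhibitor added at various concentrations and equilibrated 5 min. Reaction started with 150 µM NADH and followed spectrophotometrically at 340 nm. IC50 derived.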

[4] = test system: MC-38; experiment: Cytotoxicity against mouse Colon 38 cells at 30 ug by disk diffusion assay; type: functional; outline: as §1
[5] = Cytotoxicity against human CFU-GM cells at 0.3 ug by disk diffusion assay; type: functional; outline: as §1
[6] = test system: L1210; experiment: Cytotoxicity against mouse L1210 cells at 3 ug by disk diffusion assay; type: functional; outline: as §1
[7] = test system: L1210; experiment: Cytotoxicity against mouse L1210 cells at 30 ug by disk diffusion assay; type: functional; outline: as §1
[8] = Cytotoxicity against human H125M cells at 30 ug by disk diffusion assay; type: functional; outline: as §1
[9] = Cytotoxicity against human CFU-GM cells at 30 ug by disk diffusion assay; type: functional; outline: as §1
[10] = test system: L1210; experiment: Cytotoxicity against mouse L1210 cells at 0.3 ug by disk diffusion assay; type: functional; outline: as §1
[11] = test system: MC-38; experiment: Cytotoxicity against mouse Colon 38 cells at 3 ug by disk diffusion assay; type: functional; outline: as §1
[12] = test system: CCRF-CEM; experiment: Cytotoxicity against human CEM cells at 30 ug by disk diffusion assay; type: functional; outline: as §1
[13] = Cytotoxicity against human CFU-GM cells at 3 ug by disk diffusion assay; type: functional; outline: as §1
[14] = test system: HCT-116; experiment: Cytotoxicity against human HCT116 cells assessed as surviving fraction at 1 ug/ml after 24 hrs; type: functional
Outline: (§2)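 HCT-116 cells exposed to drug at 0.001-10 µg/mL for 2 h, 24 h or continuously (168 h). Surviving clonogenic cells counted. 90% kill (S10) used as comparison point.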

[15] = Cytotoxicity against human CFU-GM cells at 60 ug by disk diffusion assay; type: functional; outline: as §1
[16] = Cytotoxicity against human CFU-GM cells at 15 ug by disk diffusion assay; type: functional; outline: as §1
[17] = test system: HCT-116; experiment: Cytotoxicity against human HCT116 cells at 15 ug by disk diffusion assay; type: functional; outline: as §1
[18] = test system: L1210; experiment: Cytotoxicity against mouse L1210 cells at 15 ug by disk diffusion assay; type: functional; outline: as §1
[19] = test system: HCT-116; experiment: Cytotoxicity against human HCT116 cells assessed as surviving fraction at 0.0001 ug/ml after 24 hrs; type: functional
[20] = Cytotoxicity against human CFU-GM cells at 3.75 ug by disk diffusion assay; type: functional; outline: as §1
[21] = test system: HCT-116; experiment: Cytotoxicity against human HCT116 cells assessed as surviving fraction at 0.01 ug/ml after 2 hrs; type: functional; outline: as §2
[22] = test system: HCT-116; experiment: Cytotoxicity against human HCT116 cells assessed as surviving fraction at 0.0001 ug/ml after 168 hrs; type: functional
[23] = Cytotoxicity against human H125M cells at 15 ug by disk diffusion assay; type: functional; outline: as §1
[24] = test system: HCT-116; experiment: Cytotoxicity against human HCT116 cells assessed as surviving fraction at 10 ug/ml after 2 hrs; type: functional; outline: as §2
[25] = test system: HCT-116; experiment: Cytotoxicity against human HCT116 cells assessed as surviving fraction at 1 ug/ml after 168 hrs; type: functional; outline: as §2
[26] = test system: HCT-116; experiment: Cytotoxicity against human HCT116 cells assessed as surviving fraction at 0.001 ug/ml after 24 hrs; type: functional; outline: as §2
[27] = test system: L1210; experiment: Cytotoxicity against mouse L1210 cells at 60 ug by disk diffusion assay; type: functional; outline: as §1
[28] = test system: HCT-116; experiment: Cytotoxicity against human HCT116 cells; type: functional, cell-based
[29] = test system: HCT-116; experiment: Cytotoxicity against human HCT116 cells assessed as surviving fraction at 0.1 ug/ml after 168 hrs; type: functional; outline: as §2
[30] = test system: MC-38; experiment: Cytotoxicity against mouse Colon 38 cells at 60 ug by disk diffusion assay; type: functional; outline: as §1
[31] = test system: HCT-116; experiment: Cytotoxicity against human HCT116 cells assessed as surviving fraction at 0.001 ug/ml after 2 hrs; type: functional; outline: as §2
[32] = Cytotoxicity against human CFU-GM cells at 0.94 ug by disk diffusion assay; type: functional; outline: as §1
[33] = test system: L1210; experiment: Cytotoxicity against mouse L1210 cells at 3.75 ug by disk diffusion assay; type: functional; outline: as §1
[34] = test system: MC-38; experiment: Cytotoxicity against mouse Colon 38 cells at 3.75 ug by disk diffusion assay; type: functional; outline: as §1
[35] = test system: MC-38; experiment: Cytotoxicity against mouse Colon 38 cells at 15 ug by disk diffusion assay; type: functional; outline: as §1
[36] = test system: MC-38; experiment: Cytotoxicity against mouse Colon 38 cells at 0.94 ug by disk diffusion assay; type: functional; outline: as §1
[37] = test system: HCT-116; experiment: Cytotoxicity against human HCT116 cells assessed as surviving fraction at 10 ug/ml after 168 hrs; type: functional; outline: as §2
[38] = test system: HCT-116; experiment: Cytotoxicity against human HCT116 cells assessed as surviving fraction at 1 ug/ml after 2 hrs; type: functional; outline: as §2
[39] = test system: HCT-116; experiment: Cytotoxicity against human HCT116 cells assessed as surviving fraction at 10 ug/ml after 24 hrs; type: functional; outline: as §2
[40] = test system: CCRF-CEM; experiment: Cytotoxicity against human CEM cells at 15 ug by disk diffusion assay; type: functional; outline: as §1
[41] = test system: HCT-116; experiment: Cytotoxicity against human HCT116 cells assessed as surviving fraction at 0.1 ug/ml after 24 hrs; type: functional; outline: as §2
[42] = test system: HCT-116; experiment: Cytotoxicity against human HCT116 cells assessed as surviving fraction at 0.1 ug/ml after 2 hrs; type: functional; outline: as §2
[43] = test system: HCT-116; experiment: Cytotoxicity against human HCT116 cells assessed as surviving fraction at 0.001 ug/ml after 168 hrs; type: functional; outline: as §2
[44] = test system: HCT-116; experiment: Cytotoxicity against human HCT116 cells assessed as surviving fraction at 0.01 ug/ml after 24 hrs; type: functional; outline: as §2
[45] = test system: L1210; experiment: Cytotoxicity against mouse L1210 cells at 0.94 ug by disk diffusion assay; type: functional; outline: as §1
[46] = test system: HCT-116; experiment: Cytotoxicity against human HCT116 cells assessed as surviving fraction at 0.01 ug/ml after 168 hrs; type: functional; outline: as §2
[47] = test system: HCT-116; experiment: Cytotoxicity against human HCT116 cells assessed as surviving fraction at 0.0001 ug/ml after 2 hrs; type: functional

Which “inhibition zone (IZ)” value [1] does the source give for `CCCCCCCCCC[C@@H](O)[C@@H]1CC[C@@H]([C@@H]2CC[C@H]([C@H](O)CCCCCCCCCC[C@@H](O)CC3=C[C@H](C)OC3=O)O2)O1` here?
The value was 500 Zone units.

What about the “inhibition zone (IZ)” value [2] of the same compound?
Its value is 600 Zone units.

What about the IC50 [3] of the same compound?
Its IC50 is 3 nM.

And the “inhibition zone (IZ)” value [4]?
The value was 750 Zone units.

And the “inhibition zone (IZ)” value [5]?
The value was 500 Zone units.

And the “inhibition zone (IZ)” value [6]?
Its value is 150 Zone units.

And the “inhibition zone (IZ)” value [7]?
The value was 250 Zone units.

What about the “inhibition zone (IZ)” value [8] of the same compound?
Its value is 600 Zone units.

What about the “inhibition zone (IZ)” value [9] of the same compound?
The value was 650 Zone units.

What about the “inhibition zone (IZ)” value [10] of the same compound?
Its value is 50 Zone units.

What about the “inhibition zone (IZ)” value [11] of the same compound?
The value was 750 Zone units.

What about the “inhibition zone (IZ)” value [12] of the same compound?
Its value is 200 Zone units.

What about the “inhibition zone (IZ)” value [13] of the same compound?
Its value is 550 Zone units.

Which Activity [14] does the source give for `CCCCCCCCCCC(O)C1CCC(C2CCC(C(O)CCCCCCCC[C@H](O)CC3=C[C@@H](C)OC3=O)O2)O1` (stereo partly drawn) [ASIMICIN] here?
The Activity was 0.48.

And the “inhibition zone (IZ)” value [15]?
Its value is 600 Zone units.

What about the “inhibition zone (IZ)” value [16] of the same compound?
Its value is 300 Zone units.

And the IC50 [3]?
The IC50 was 1.2 nM.

And the “inhibition zone (IZ)” value [17]?
The value was 600 Zone units.

What about the “inhibition zone (IZ)” value [18] of the same compound?
The value was 200 Zone units.

What about the Activity [19] of the same compound?
Its Activity is 1.

And the “inhibition zone (IZ)” value [20]?
The value was 500 Zone units.

And the Activity [21]?
The Activity was 0.8.

What about the Activity [22] of the same compound?
Its Activity is 0.66.

And the “inhibition zone (IZ)” value [23]?
The value was 300 Zone units.

What about the Activity [24] of the same compound?
Its Activity is 0.66.

What about the Activity [25] of the same compound?
Its Activity is 0.001.

And the Activity [26]?
Its Activity is 0.88.

And the “inhibition zone (IZ)” value [27]?
Its value is 600 Zone units.

And the IC50 [28]?
The IC50 was 0.51 nM.

And the Activity [29]?
Its Activity is 0.001.

What about the “inhibition zone (IZ)” value [30] of the same compound?
Its value is 800 Zone units.

And the Activity [31]?
The Activity was 0.94.

And the “inhibition zone (IZ)” value [32]?
The value was 0 Zone units.

What about the “inhibition zone (IZ)” value [33] of the same compound?
The value was 400 Zone units.

What about the “inhibition zone (IZ)” value [34] of the same compound?
The value was 950 Zone units.

And the “inhibition zone (IZ)” value [35]?
The value was 900 Zone units.

What about the “inhibition zone (IZ)” value [36] of the same compound?
The value was 650 Zone units.

What about the Activity [37] of the same compound?
Its Activity is 0.001.

What about the Activity [38] of the same compound?
The Activity was 0.8.

And the Activity [39]?
The Activity was 0.12.

What about the “inhibition zone (IZ)” value [40] of the same compound?
The value was 200 Zone units.

And the Activity [41]?
The Activity was 0.54.

And the Activity [42]?
Its Activity is 0.98.

What about the Activity [43] of the same compound?
The Activity was 0.001.

And the Activity [44]?
The Activity was 0.73.

What about the “inhibition zone (IZ)” value [45] of the same compound?
The value was 150 Zone units.

What about the Activity [46] of the same compound?
Its Activity is 0.001.

What about the Activity [47] of the same compound?
Its Activity is 0.97.
